Experimental data published in ChEMBL document CHEMBL4513216, “Probing the Open Global Health Chemical Diversity Library for Multistage-Active Starting Points for Next-Generation Antimalarials” (ACS Infect Dis, 2020).

Assay: Toxicity liver stage against HepG2, at 10uM
Assay type: cell-based
Parameters: test concentration 10 uM, cell line HepG2-A16-CD81EGFP
Conditions: human, HepG2-A16-CD81EGFP cells; read-out: INHIBITION
Outline: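 Uninfected HepG2-A16-CD81EGFP cells, 3 × 10^3 per well, 1536-well, plated on prespotted compound at 10 μM final, parasite-free screening media added to match infected plates; puromycin 10 μM positive, DMSO 0.5% negative; run in parallel with 48 h PbLuc assay at 37 °C, 5% CO2; viability by CellTiter-Glo luminescence, normalized to controls.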

SMILES	cytotoxicity at 10 µM
O=C(NC[C@H]1OC[C@@H](NC2CCOCC2)[C@@H]1O)Nc1ccccc1	-5.75%
COc1cc(CN2CCCCCC2c2cccs2)cc(OC)c1O (stereo unspecified)	8.6%
O=C(C1CC1)N1CCN2C[C@H](c3ccccc3)[C@@H](CO)[C@H]2C1	4.9%
Cc1nn2c(NC(=O)CSc3nccn3C)csc2nc1=O	9.71%
O=c1c(NCc2ccccn2)c(NCC(O)CN2CCOCC2)c1=O (stereo unspecified)	-54.5%
Cc1cnc2c(c1NCc1ccc(F)cc1)c(=O)n(C)c(=O)n2C	-7.36%
O=S(=O)(NCC(O)c1ccc2c(c1)CCO2)c1ccccc1F (stereo unspecified)	-8.25%
Cn1cc(C(=O)Nc2ccc(CC(=O)NCC(F)(F)F)cc2)nn1	10.8%
CCN(C)C(=O)c1ccnn1-c1ccc2ccccn12	6.71%
O=C(C1CC1)N1CCC2(CC1)CNCCO2	-2.82%
CCn1ncc2c1CN(C(=O)c1ccc3c(c1)OCO3)CC2COC (stereo unspecified)	8.7%
CNC(=O)C1CC2(CCN(C(=O)c3csnn3)CC2)c2ccccc21 (stereo unspecified)	-154%
Cc1noc(C2CN(S(C)(=O)=O)Cc3ccnn3C2)n1 (stereo unspecified)	4.92%
COCC1CN(S(=O)(=O)C2CC2)Cc2ncn(CC3CC3)c21 (stereo unspecified)	9.03%
COc1cccc(Cn2c(=O)n(C)c(=O)c3sccc32)c1	3.29%
Cc1ccccc1COCCOCn1c(C)cc(=O)[nH]c1=O	2.56%
O=C(c1ccnn1COc1ccc(Cl)cc1)N1CCOCC1	-3.94%
CN(C)Cc1cccc(-c2cccnc2C(=O)NCc2cn(C)cn2)c1	4.09%
Cc1nc(Nc2ncc(C)s2)cc(C2CCCN2S(C)(=O)=O)n1 (stereo unspecified)	-37.6%
c1cc(-c2nc(C3CCN(Cc4ccsc4)CC3)no2)ccn1	-26.5%
CC(=O)N1CCC(c2ccnc(Nc3cnccn3)n2)C1 (stereo unspecified)	-0.182%
CC(C)(C)c1n[nH]cc1CN1CCc2nc3ccsc3c(=O)n2CC1	6.12%
Cc1ccc(OCCCNC(=O)C(C)Sc2nncn2C)cc1 (stereo unspecified)	-45%

SMILES	cytotoxicity at 10 µM
Cc1noc(C2CCCN(C(=O)c3cc(Cl)c(Cl)n3C)C2)n1 (stereo unspecified)	13.6%
CN(Cc1ccco1)C(=O)C1CCCc2ccccc21 (stereo unspecified)	3.68%
COCCNC(=O)N1CCOCC1c1c(C)nn(C)c1C (stereo unspecified)	-8.18%
COc1c(NS(=O)(=O)c2ccc(C)c(C)c2)c(C)nn1C	3.73%
Cc1cc(C)n(CC(C)NC(=O)NCc2c(C)cc(C)[nH]c2=O)n1 (stereo unspecified)	-6.58%
N#Cc1cccc(CN2CCCC2c2ccc[nH]2)c1 (stereo unspecified)	-11.9%
CCN(C1CCN(Cc2ncc(C(C)(C)C)o2)CC1)S(C)(=O)=O	-4.15%
CCN(C(=O)CN1CCn2c(nnc2C2CC2)C1)C1=CCCCC1	10%
O=C(NCc1cccnc1-n1cncn1)c1ccncc1	5.91%
Cc1cccc2nc(CNC(=O)N3CCC(OCC4CC4)CC3)cn12	-2.02%
CCC(CC)C(=O)Nc1ccc2oc(=O)n(CCN(C)C)c2c1	-13.7%
COc1ccc(N(C(=O)c2ccccn2)C(C)C)cc1F	-1.26%
CS(=O)(=O)CCSCc1ccc(Br)c(F)c1	0.49%
O=C(C[S+]([O-])Cc1c(Cl)cccc1Cl)N1CCc2sccc2C1 (stereo unspecified)	-7.23%
Cc1cccc(C(C)(C)NC(=O)CCS(C)(=O)=O)c1	2.41%
CCCc1nc(C)c(C(=O)NCCn2ccnc2)s1	8.14%
Cc1cccc2c(CCNC(=O)NCCC[S+](C)[O-])c[nH]c12 (stereo unspecified)	-25.4%
O=C(CCN1C(=O)CCC1=O)Nc1ccc(Oc2ccc(Cl)cc2)nc1	-23.5%
Cc1occc1C(=O)N(CCN(C)C)Cc1ccccn1	7.65%
CN(CCOc1ccc(Cl)cc1)Cc1ccc(S(=O)(=O)N(C)C)o1	33.6%
CC(C)Cc1noc(CN2CCOCC2C)n1 (stereo unspecified)	2.8%
COc1ccccc1C(C)N1CCN(S(C)(=O)=O)CC1 (stereo unspecified)	9.62%
O=C(Nc1ccncc1)NC1CCN(c2ccccc2Cl)C1=O (stereo unspecified)	-43.6%

SMILES	cytotoxicity at 10 µM
CSCC(=O)Nc1nccn1Cc1ccc(Br)cc1	-45.8%
CCN(CC(=O)N(C)C)S(=O)(=O)c1cnc2c(c1)c(C)nn2C	2.59%
Cc1cn2c(n1)C(CNCc1ccc(C)s1)CCC2 (stereo unspecified)	-26.3%
O=C(NC1CC1)c1cc2c(s1)CCN2C(=O)C1CC1	6.17%
O=C1[C@H]2CN(c3cnccn3)C[C@H]2CN1CC1CC1	-108%
CCC(=O)N1CCC2(CC1)CC(CC(=O)N(C)C)c1ccc(F)cc12 (stereo unspecified)	-101%
O=C(c1cccs1)N1CCC2(C1)c1ccccc1S(=O)(=O)N2CC1CC1 (stereo unspecified)	-4.27%
CC(Cn1cncn1)NCc1csc2c1CCCC2 (stereo unspecified)	-1.53%
CCc1ncc2c(n1)CN(C(=O)CC(C)NC(C)=O)C2 (stereo unspecified)	3.6%
CCc1ncc(C(=O)N(CCOC)Cc2nccs2)cn1	-1.47%
CCC(Nc1nc(CCN)nc2ccccc12)c1cccs1 (stereo unspecified)	-3.09%
CCCc1cc(CN(C)C2CSCCSC2)n[nH]1	0.786%
COc1cc(CN2CCC3(CC2)[C@H](O)C[C@@H]3OCCO)ccc1F	-12.2%
Cc1ccc2nc(-c3cnc(N)nc3)c(C)c(C(=O)N(C)C)c2c1	-13.8%
Cc1nccn1CCC1CCCCN1Cc1ccc2c(c1)OCCO2 (stereo unspecified)	-7.63%
CCCC(C)NCc1cccnc1N1CCN(c2ccccn2)CC1 (stereo unspecified)	6.99%
CN(Cc1cc2n(n1)CCNC2)Cc1noc(C2CCC2)n1	15.2%
COc1ccccc1N1CCN(C(=O)CSCC2CC2)C(C)C1 (stereo unspecified)	4.06%
O=C(CCc1ccccn1)NC1CCCN(C2Cc3ccccc3C2)C1 (stereo unspecified)	1.96%
CSCCN1CCC(NC(=O)c2cccc(C3CCCNC3)c2)CC1 (stereo unspecified)	0.49%
COC(=O)c1ccc(-c2noc(CN(CCO)Cc3cccs3)n2)cc1	6.43%
CN(C)[C@H]1CCCCN(C(=O)COCc2nc3cc(F)ccc3[nH]2)C1	0.185%
Nc1nc(CCC(=O)N2C[C@H](c3ccccc3)[C@@H](N)C2)cs1	4.49%

SMILES	cytotoxicity at 10 µM
COCC1(CNC(=O)Nc2cc(F)ccc2OC)CCCC1	5.17%
CNC(=O)[C@@H]1C[C@@H](NC(=O)Cc2nonc2C)CN1Cc1sccc1C	-4.42%
CCc1cc(NC2CCN(CC(N)=O)CC2)nc(N2CCCCC2)n1	-4.75%
Cn1cnnc1CCC(=O)N1CCCC(OCc2cccnc2)C1 (stereo unspecified)	2.66%
CN1CCN(c2cnn(Cc3ccc(S(C)(=O)=O)cc3)c(=O)c2)CC1	-10.4%
COc1ccc(-c2n[nH]cc2CN(C)Cc2nccn2C)c(F)c1	-2.77%
O=C1CCCN1CCN1CC[C@@]2(O)CCN(c3ncccn3)C[C@H]2C1	-2.61%
COC(=O)c1cc(CN2CCN(c3nc(C)cnc3C)CC2)ccc1O	0.171%
COCC1(C(=O)N[C@H]2CN(c3ccnc(C)c3)C[C@@H]2C2CC2)CCC1	-160%
Cc1ncc(CC(=O)N2CCC3(CCC(=O)N(C4CC4)C3)CC2)c(=O)[nH]1	-45.1%
CC1CCCN(Cc2ccc(C(N)=O)cc2)C1 (stereo unspecified)	-10.4%
CC(C1CCN(Cc2cnn(C)c2C2CC2)CC1)N(C)C (stereo unspecified)	7.88%
CN(C)CCn1ccnc1C1CCN(c2cc(N)nc(N)n2)CC1	0.829%
CCC[C@@H]1CN(C(=O)c2cnc3ccccc3c2)C[C@H]1NS(C)(=O)=O	-11.1%
O=C(c1cccs1)N1CCC(n2nc(-c3ccco3)ccc2=O)CC1	-6.62%
O=C(c1cnco1)N1CCCC(Cc2cccc3ncccc23)C1 (stereo unspecified)	2.16%
CC1CN(C)CCN1C(=O)c1ccn(-c2cccc(F)c2)n1 (stereo unspecified)	-1.87%
Cc1nc(C)n(CC2CN(Cc3cc(C#N)ccc3F)CCO2)n1 (stereo unspecified)	-1.56%
COCc1cccc(CNCc2c(C(C)C)nn(C)c2N(C)C)c1	-7.16%
CC(NC(=O)NCc1cc[nH]n1)c1ccc2c(c1)CCC(=O)N2 (stereo unspecified)	-9.37%
CCc1nc(C2CCCN2CCCS(=O)(=O)c2ccccc2)no1 (stereo unspecified)	-6.15%
Cc1ccc(-c2nc(CN3CCCC3Cn3cc(C)cn3)no2)cc1 (stereo unspecified)	4.07%
CC(C)Oc1ccccc1CNC(=O)N1CCC(n2cncn2)CC1	2.38%

SMILES	cytotoxicity at 10 µM
CCOC(=O)N1CCN(c2nc(NCCCO)c3ccccc3n2)CC1	-9.21%
Cc1cc(C[C@@H]2COC[C@H]2NCc2ccc(Cl)c(Cl)c2)on1	-5.44%
Cc1cnc(N2CCC3(CC2)CC3CNC(=O)C2CCC2)nc1 (stereo unspecified)	38%
CC(C)(C)C(=O)N1C[C@H](c2ccsc2)[C@H]2CN(C3CCCCC3)CC[C@H]21	5.9%
Cc1ccc(N2CCO[C@H]3CN(Cc4ccccn4)C[C@H]32)nn1	-79.8%
CC1CCN(CCCNS(=O)(=O)c2cc(F)cc(F)c2)CC1	11.3%
O=C(CC1CC1)NCc1cn2c(n1)CN(Cc1cccc(F)c1)CC2	-85.8%
Cc1ccc2c(CC(=O)N(C)CCN(C)C)c(C)[nH]c2c1C	8.42%
CCOCC1CN(C(=O)c2cnoc2C)Cc2cn(C)nc21 (stereo unspecified)	12.9%
CN1CCCCC12CCN(C(=O)c1cccn1C)CC2	8.22%
CN1CCN(c2ccc3ccc(C(=O)N4CCCO4)cn23)CC1	13.4%
O=C(c1ccncc1F)N1Cc2nc(CN3CCCCC3)oc2C1	-105%
N#Cc1cccc(N2CCCC3(CNCCO3)C2)n1 (stereo unspecified)	13.7%
O=C(C1CCCCC1)N1CCC2(CCCN2CC2CC2)CC1	3.56%
COC[C@@]12CCO[C@@H]1CCN(Cc1ccccc1OC)C2	-110%
CCS(=O)(=O)N1CCOC2(CCCN(c3ccccn3)C2)C1 (stereo unspecified)	3.16%
O=C(NC1CCC1)[C@H]1C[C@H]2CN(S(=O)(=O)c3ccccc3)C[C@@H]1O2	-9.02%
O=C(CN1C[C@@H]2CC[C@H]1CN(Cc1ccccn1)C2)NCc1cccs1	-24.2%
O=C(NCC1CCC(c2nnc(-c3cccnc3)o2)CC1)C1CC1 (stereo unspecified)	3.15%
